Test: Inhibition of Escherichia coli […] expressed in Escherichia coli TB1 using sodium pyruvate as substrate assessed as reduction of 2,6-DCPIP preincubated for 3 mins followed by ThDP addition
How it was run: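 MBP-fused E. coli PDHc-E1 from plasmid pMal-C2X in strain TB1 (LB with 2% glucose, ampicillin, 37 °C to A600 0.6–0.8; 0.5 mM IPTG, 7 h, 25 °C), MBP affinity-purified, Bradford-quantified. Reaction: 50 mM K3PO4 pH 7.2, 2.0 mM pyruvate, 0.8 mM 2,6-DCPIP, enzyme, inhibitor at varied concentrations; 3 min at 37 °C, then ThDP added; DCPIP reduction read at 600 nm.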

**Q.** Which IC50 does the source give for `Cc1ncc(Cn2nnc(C(=O)N/N=C/c3ccc(Br)cc3)c2C)c(N)n1` here?
**A.** 1.89 µM

**Q.** Which IC50 does the source give for `Cc1ncc(Cn2nnc(C(=O)N/N=C/c3ccccc3)c2C)c(N)n1` here?
**A.** 110 µM

**Q.** With `Cc1ncc(Cn2nnc(C(=O)N/N=C/c3ccccc3O)c2C)c(N)n1` as the compound, how does the IC50 read?
**A.** 11.6 µM

**Q.** Which IC50 does the source give for `Cc1ncc(Cn2nnc(C(=O)N/N=C/c3ccc([N+](=O)[O-])cc3)c2C)c(N)n1` here?
**A.** 0.65 µM

**Q.** With `Cc1ncc(Cn2nnc(C(=O)N/N=C/c3ccc(O)cc3)c2C)c(N)n1` as the compound, how does the IC50 read?
**A.** 3.43 µM

**Q.** For `Cc1ncc(Cn2nnc(C(=O)N/N=C/c3ccc(C(F)(F)F)cc3)c2C)c(N)n1`, which IC50 is on record?
**A.** 1.92 µM

**Q.** Which IC50 does the source give for `Cc1ncc(Cn2nnc(C(=O)N/N=C/c3cccc(O)c3)c2C)c(N)n1` here?
**A.** 23.4 µM

**Q.** Which IC50 does the source give for `Cc1ncc(Cn2nnc(C(=O)N/N=C/c3ccccn3)c2C)c(N)n1` here?
**A.** 22.8 µM

**Q.** For `Cc1ncc(Cn2nnc(C(=O)N/N=C/c3ccc(Cl)cc3)c2C)c(N)n1`, which IC50 is on record?
**A.** 2.35 µM

**Q.** With `Cc1ncc(Cn2nnc(C(=O)N/N=C/c3ccccc3Cl)c2C)c(N)n1` as the compound, how does the IC50 read?
**A.** 13.6 µM

**Q.** With `Cc1ncc(Cn2nnc(C(=O)N/N=C/c3ccccc3Br)c2C)c(N)n1` as the compound, how does the IC50 read?
**A.** 53.8 µM

**Q.** Which IC50 does the source give for `Cc1ncc(Cn2nnc(C(=O)N/N=C/c3ccc(Cl)c([N+](=O)[O-])c3)c2C)c(N)n1` here?
**A.** 1.71 µM

**Q.** Which IC50 does the source give for `Cc1ccc(/C=N/NC(=O)c2nnn(Cc3cnc(C)nc3N)c2C)cc1` here?
**A.** 50.3 µM

**Q.** For `Cc1ncc(Cn2nnc(C(=O)N/N=C/c3ccc(F)cc3)c2C)c(N)n1`, which IC50 is on record?
**A.** 8 µM

**Q.** With `Cc1cccc(/C=N/NC(=O)c2nnn(Cc3cnc(C)nc3N)c2C)c1` as the compound, how does the IC50 read?
**A.** 20.9 µM

**Q.** Which IC50 does the source give for `Cc1ncc(Cn2nnc(C(=O)N/N=C/c3ccc4c(c3)OCO4)c2C)c(N)n1` here?
**A.** 14.5 µM

From ChEMBL document CHEMBL3102816, “Design, synthesis and molecular modeling of novel N-acylhydrazone derivatives as pyruvate dehydrogenase complex E1 inhibitors” (Bioorg Med Chem, 2014)
